Data taken from ChEMBL document CHEMBL5236592, “Induction of Ferroptosis in Glioblastoma and Ovarian Cancers by a New Pyrrole Tubulin Assembly Inhibitor” (J Med Chem, 2022).
Active and inactive are the calls of the source.

Experiments:
Mus musculus [1] = experiment: Upregulation of Nrf2 mRNA expression in tumor of BALB/C nu/nu mouse xenografted with human SK-OV-3 cells at 25 mg/kg, ip administered every 2 days for 40 days by qPCR analysis; type: functional, organism-based; settings: time 40.0 day
Method in brief: (§1)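 Female BALB/c nu/nu mice, 10 weeks old, 4 per group. Inoculated s.c. with 1 × 10^8 cells/mL of log-phase U-87 MG or SKOV-3 cells. Dosed i.p. with 100 μL at 25 mg/kg every 2 days; controls got 100 μL saline. Tumors harvested on day 40. RNA extracted from about 20 mg of tissue. qPCR panel of 69 genes, 40 cycles (94 °C 20 s, 60 °C 34 s). Analysed by 2–ΔΔCt; fold ≥1.5 taken as increased.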

Mus musculus [2] = experiment: Upregulation of Slc7a11 mRNA expression in tumor of BALB/C nu/nu mouse xenografted with human SK-OV-3 cells at 25 mg/kg, ip administered every 2 days for 40 days by qPCR analysis; type: functional, organism-based; settings: time 40.0 day; method in brief: as §1
Mus musculus [3] = experiment: Upregulation of Ireb2 mRNA expression in tumor of BALB/C nu/nu mouse xenografted with human U-87 MG cells at 25 mg/kg, ip administered every 2 days for 40 days by qPCR analysis; type: functional, organism-based; settings: time 40.0 day; method in brief: as §1
SK-OV-3 [4] = experiment: Induction of ferroptosis-mediated antitumor activity against human SK-OV-3 cells xenografted in BALB/C nu/nu mouse assessed as reduction in FTH1 protein expression in tumor at 25 mg/kg, ip administered every 2 days for 40 days by immunofluoresence staining based assay; type: functional, organism-based; settings: time 40.0 day
Method in brief: (§2)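 Xenografts of U-87 MG or SKOV-3 (1 × 10^8 cells/mL, sc) in female BALB/c nu/nu mice, 4 per group. Treated ip at 25 mg/kg in 100 μL every 2 days versus saline, tumors collected at day 40. Paraffin sections (6 μm) were blocked at 37 °C for 30 min, then incubated with rabbit anti-GPX4 or anti-FTH1 and then Alexa Fluor 488 anti-rabbit, each for 45 min at 37 °C.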

Mus musculus [5] = experiment: Upregulation of Nfe2l2 mRNA expression in tumor of BALB/C nu/nu mouse xenografted with human U-87 MG cells at 25 mg/kg, ip administered every 2 days for 40 days by qPCR analysis; type: functional, organism-based; settings: time 40.0 day; method in brief: as §1
Mus musculus [6] = experiment: Upregulation of Gclc mRNA expression in tumor of BALB/C nu/nu mouse xenografted with human U-87 MG cells at 25 mg/kg, ip administered every 2 days for 40 days by qPCR analysis; type: functional, organism-based; settings: time 40.0 day
Method in brief: (§3)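 Female BALB/c nu/nu mice bearing sc U-87 MG or SKOV-3 xenografts were dosed ip at 25 mg/kg (100 μL) every 2 days, or given saline, and tumors were taken at day 40. RNA was extracted from about 20 mg of tissue. qPCR ran 40 cycles (95 °C 15 min; 94 °C 20 s; 60 °C 34 s) on a 69-gene panel. Fold change was by 2^–ΔΔCt, with ≥1.5 counted as increased.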

OVCAR-3 = experiment: Induction of apoptosis in human OVCAR-3 cells assessed as increase cleaved PARP expression at 5 to 10 nM incubated for 48 hrs by immunoblot analysis; type: functional, cell-based; settings: dose 5-10 nM
Method in brief: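 OVCAR-3 cells were grown in DMEM with 20% FBS and 0.01 μg/mL insulin. They were treated for 48 h at 0, 0.25, 2.5, 5 and 10 nM. Lysates were made in SDS–urea, sonicated and run on SDS-PAGE, then transferred to nitrocellulose. Blots were probed with anti-PARP (1:1000; full-length and cleaved) and anti-actin loading control (1:10,000), with HRP/ECL detection.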

SK-OV-3 [7] = experiment: Induction of ferroptosis-mediated antitumor activity against human SK-OV-3 cells xenografted in BALB/C nu/nu mouse assessed as reduction in GPX4 protein expression in tumor at 25 mg/kg, ip administered every 2 days for 40 days by immunofluoresence staining based assay; type: functional, organism-based; settings: time 40.0 day; method in brief: as §2
Mus musculus [8] = experiment: Upregulation of Cs mRNA expression in tumor of BALB/C nu/nu mouse xenografted with human U-87 MG cells at 25 mg/kg, ip administered every 2 days for 40 days by qPCR analysis; type: functional, organism-based; settings: time 40.0 day; method in brief: as §3
U-87MG ATCC [9] = experiment: Induction of ferroptosis-mediated antitumor activity against human U-87 MG cells xenografted in BALB/C nu/nu mouse assessed as reduction in FTH1 protein expression in tumor at 25 mg/kg, ip administered every 2 days for 40 days by immunofluoresence staining based assay; type: functional, organism-based; settings: time 40.0 day; method in brief: as §2
Mus musculus [10] = experiment: Upregulation of Ptgs2 mRNA expression in tumor of BALB/C nu/nu mouse xenografted with human SK-OV-3 cells at 25 mg/kg, ip administered every 2 days for 40 days by qPCR analysis; type: functional, organism-based; settings: time 40.0 day; method in brief: as §1
U-87MG ATCC [11] = experiment: Antitumor activity against human U-87 MG cells xenografted in BALB/C nu/nu mouse assessed as reduction in Ki67 expression in tumor at 25 mg/kg, ip administered every 2 days for 40 days by immunofluoresence staining based assay; type: functional, organism-based; settings: time 40.0 day
Method in brief: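 Female BALB/c nu/nu mice, 10 weeks old, 4 per group. Received subcutaneous U-87 MG or SKOV-3 cells (1 × 10^8 cells/mL, harvested in log phase). Dosed ip with 100 μL at 25 mg/kg every 2 days; controls got 100 μL saline on the same schedule. Sacrificed at 40 days; tumors weighed, volume = ab²/2. Tumor sections (6 μm, paraffin) stained by immunofluorescence for Ki67 or CD31 with Alexa Fluor 488 secondary.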

Measured: Activity

COc1cc(C(=O)c2cn(-c3ncccn3)cc2-c2ccco2)cc(OC)c1OC
active: all assays above
